# In the library only some 2.4% were active in any assay of this set; here they are far more common.
# GASC-1 inh – human JMJD2C demethylase inhibition; 330,000 tested, 0.069% active; inhibition, % at 2.35 µM; GST-JMJD2C(1-420) H3K9me3 demethylation, DELFIA europium; Q9H3R0;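 active means more than half of a compound's replicate wells show inhibition beyond 50%, single wells judged on their own value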;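 further: signal counts dimethyl H3K9 product captured on neutravidin plate; 0% = median of DMSO wells and 100% = 0.3 times that DMSO median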
# HTRA1 inhibitor – HTRA1 (human) protease inhibition. Q92743. recombinant HTRA1, FP-rhodamine activity-based probe, fluorescence polarization. inhibition, % at 5.96 µM. 340,000 tested, 0.5% active; in the data active means inhibition above about 36%;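 further: 0% = enzyme with DMSO and 100% = wells lacking enzyme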
# SIAE primary – human SIAE inhibition, primary screen; SIAE FP-Rh probe binding, fluorescence polarization; inhibition, % at 9.66 µM; 370,000 tested, 0.69% active;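 active means inhibition above a cutoff: mean of compounds within the control limits plus 3 SD of those, cut at about 17% in these data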;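 further: 0% = plate median of compound wells and 100% = probe without SIAE protein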
# Target sequence (Q9HAT2 whole entry, looked up): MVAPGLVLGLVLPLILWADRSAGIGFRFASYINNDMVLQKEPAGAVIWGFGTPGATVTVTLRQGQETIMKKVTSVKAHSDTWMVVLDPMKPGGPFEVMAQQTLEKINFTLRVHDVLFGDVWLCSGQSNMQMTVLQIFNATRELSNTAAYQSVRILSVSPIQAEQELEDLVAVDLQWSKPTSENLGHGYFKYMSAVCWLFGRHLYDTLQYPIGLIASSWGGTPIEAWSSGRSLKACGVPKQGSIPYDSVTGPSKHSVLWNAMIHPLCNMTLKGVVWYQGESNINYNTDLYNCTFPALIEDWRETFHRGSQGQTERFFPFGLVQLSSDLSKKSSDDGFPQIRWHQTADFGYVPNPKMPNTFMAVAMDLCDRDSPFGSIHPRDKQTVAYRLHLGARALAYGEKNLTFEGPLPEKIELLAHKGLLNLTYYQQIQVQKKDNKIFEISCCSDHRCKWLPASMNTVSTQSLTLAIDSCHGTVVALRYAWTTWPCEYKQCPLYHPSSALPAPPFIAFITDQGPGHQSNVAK
# ABHD4 inh – ABHD4 (mouse) inhibition, primary FP screen. 370,000 tested, 0.54% active. purified mABHD4, FP-Rh probe fluorescence polarization. AID 720543. inhibition, % at 8.92 µM. Q8VD66;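 active means inhibition exceeding the mean over every tested compound plus 3 SD, cut at about 30% in these data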;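 further: 0% = plate median of compound wells and 100% = S159A mutant with DMSO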
#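 Assay system: mABHD4 protein; medium: HEPES pH 7.0, NaCl, Pluronic buffer; dosing: 8.92 µM, single dose; schedule: 45 min + 60 min at 25 °C; signal: FP readout, ex 525 nm / em 598 nm; read-out: normalized percent inhibition of probe labeling; repeats: single replicate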
# PRMT1 FP inh – inhibitors of human PRMT1. Q99873. recombinant PRMT1, activity-based probe fluorescence polarization. inhibition, % at 2.79 µM. 370,000 tested, 1.3% active;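 active means inhibition above about 21% made by adding two undisclosed values, limit read from the data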
# SIAE inh conf – human SIAE inhibition, confirmation; shares compounds with SIAE primary; SIAE FP-Rh activity-based probe, fluorescence polarization; inhibition, % at 9.66 µM; 2,300 tested, 13% active;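 active means mean inhibition of the replicates above the hit cutoff set in the primary screen, cut at about 17% in these data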;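 further: 0% = SIAE with DMSO and probe and 100% = probe without SIAE; inhibitors lower polarization as more probe stays unbound to SIAE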
# Starred values were filed as active, the others as inactive; / = no result given.
SMILES,GASC-1 inh,HTRA1 inhibitor,SIAE primary,ABHD4 inh,PRMT1 FP inh,SIAE inh conf
Cc1ccc(C(=O)N/C(=C/c2ccc(Cl)cc2)C(=O)NCC2CCCO2)cc1 (stereo unspecified),17,1,29*,1,-3,-4
O=C(O)CCc1ccc(-c2ccccc2)n1-c1cccc(C(=O)O)c1,4,-1,4,4,11,/
CCOc1ncccc1C(=O)N1CCN(S(=O)(=O)c2ccc3c(c2)OCCO3)CC1,7,1,22*,-2,-2,-3
CCCCCCCCN1C(=O)[C@@H](CC(=O)N2CCCC2)C[C@@]2(C(=O)OC)C1=C[C@H](COCc1ccccc1)O[C@@H]2C,/,/,1,1,2,/
Cc1cccc(NC(=S)N/N=C/c2c[nH]c3ccccc23)c1,-4,25,32*,8,4,28*
Cc1c(CCC(=O)NCCCn2ccnc2)c(=O)oc2cc3occ(C(C)(C)C)c3cc12,-6,1,18*,12,-2,1
CC(C)CCn1c(COc2ccccc2)n[nH]c1=S,17,4,20*,-7,6,3
COc1cccc(/C=N\N2CCN(c3ccc(C)cc3)CC2)c1O,/,/,-1,2,-1,/
CC(C)c1cc(C(C)C)c(S(=O)(=O)N2CCC(C(=O)NCC3COCCO3)CC2)c(C(C)C)c1 (stereo unspecified),/,/,-1,-6,1,/
O=C(O)c1cc(-c2ccc(/C=C3\NC(=O)N(c4ccccc4)C3=O)o2)ccc1Cl,8,5,14,9,6,/
Fc1ccccc1NC(=S)NN(Cc1ccccc1)c1ccccc1,16,-11,1,5,-2,/
COc1cccc(C=Cc2nccc3ccccc23)c1OC,/,-30,-6,2,-1,/
O=[N+]([O-])c1cc(Br)cc(/C=N/n2cnnc2)c1O,0,7,2,8,7,/
O=C(O)CC(C(=O)O)c1ccc(OCCCCOc2ccc(C(CC(=O)O)C(=O)O)cc2)cc1 (stereo unspecified),-6,1,19*,1,0,1
COc1ccc2c(c1)CCCN2C(=O)C1CCCN(S(=O)(=O)c2ccccc2)C1 (stereo unspecified),/,/,4,11,4,/
CCOc1ccc(CCNC(=O)CCCn2c(=O)c3cccn3c3cccnc32)cc1OCC,8,4,22*,-15,7,-3
CC(COc1cccc(F)c1)CN1CCC(C(O)(c2ccccc2)c2ccccc2)CC1 (stereo unspecified),/,/,4,1,-5,/
C=CCOc1ccc(CNn2cn[nH]c2=S)cc1OC,3,-1,9,4,-2,/
CCc1cccc2c(/C=N/NC(=O)c3cccc(S(=O)(=O)Nc4ccccc4Cl)c3)c[nH]c12,5,11,36*,1,2,-1
N#Cc1c(/N=C/c2cccnc2)sc2c1CCCC2,7,/,22*,6,0,-1
COc1cccc2[nH]c(-c3ccccn3)nc12,/,/,1,2,-6,/
Cc1ccn2c(=O)nc(SCC(=O)N3CCN(c4ccccc4)CC3)nc2c1,-7,2,18*,2,1,6
CCC1(c2ccc(F)cc2)NC(=O)N(CC(=O)N2c3ccccc3NC(=O)C2(C)C)C1=O (stereo unspecified),12,-1,-1,1,-3,/
C[C@H]1CN([C@@H](C)CO)C(=O)CCCn2cc(nn2)CO[C@@H]1CN(C)C(=O)c1ccc2ccn(C)c2c1,/,/,6,5,2,/
C=CCNC(=S)N/N=C/c1ccc(-c2ccc(OC)cc2)o1,14,-8,19*,14,5,2
SMILES,GASC-1 inh,HTRA1 inhibitor,SIAE primary,ABHD4 inh,PRMT1 FP inh,SIAE inh conf
OC(c1ccccc1)(c1ccccc1)C1CCN(CCCOc2ccc(Br)cc2)CC1,/,/,-1,14,-3,/
Cc1ccc(Nc2nc(/N=C/NO)n[nH]2)cc1C,-4,3,26*,3,-4,2
NS(=O)(=O)c1ccc(-c2ccc(/C=N/Nc3ccc(C(=O)O)cc3)o2)cc1,4,-3,-4,18,7,/
CC(NC(=O)c1ccccc1)C(=O)N/N=C/c1ccco1 (stereo unspecified),-14,1,18*,-3,1,-1
Cc1cc(C)c(NC(=O)C2=COCCO2)c(C)c1,7,2,17*,1,-2,4
O=C1NC(=O)/C(=C/c2cccc(O)c2)N1,-11,3,17*,4,-3,-1
CC1=C(C(=O)Nc2cc(C(=O)N3CCN(c4ccc(Cl)cc4)CC3)ccc2C)SCCO1,/,-5,19*,8,3,-1
